From ChEMBL document CHEMBL1134751, “Design and synthesis of ether analogues as potent and selective M2 muscarinic receptor antagonists” (Bioorg Med Chem Lett, 2001) come the findings set out here.

Assay [1] concerns the target Muscarinic acetylcholine receptors; M2 & M3 (Homo sapiens) (UniProt P20309+P08172). Nature of the assay: Ratio of binding affinity against Muscarinic acetylcholine receptor M3 to that of Muscarinic acetylcholine receptor M2. Format: protein assay.
Assay [2] deals with T1, Muscarinic acetylcholine receptor M2 (Homo sapiens) (UniProt P08172).
T1 sequence (whole entry): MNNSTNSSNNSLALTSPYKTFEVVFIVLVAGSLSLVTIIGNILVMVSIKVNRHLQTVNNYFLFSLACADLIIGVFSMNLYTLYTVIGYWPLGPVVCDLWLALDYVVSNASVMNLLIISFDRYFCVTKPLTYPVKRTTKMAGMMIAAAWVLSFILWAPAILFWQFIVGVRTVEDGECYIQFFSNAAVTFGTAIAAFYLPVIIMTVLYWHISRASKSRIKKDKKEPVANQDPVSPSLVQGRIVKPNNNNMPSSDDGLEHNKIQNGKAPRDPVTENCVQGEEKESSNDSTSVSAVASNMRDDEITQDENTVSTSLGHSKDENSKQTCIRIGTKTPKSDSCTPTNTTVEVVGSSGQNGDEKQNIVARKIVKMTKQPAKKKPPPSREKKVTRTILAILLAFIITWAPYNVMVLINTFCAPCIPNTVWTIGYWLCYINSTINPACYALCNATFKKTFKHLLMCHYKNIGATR
As to the kind of experiment: Ratio of binding affinity against Muscarinic acetylcholine receptor M5 to that of Muscarinic acetylcholine receptor M2.

The target in assay [3] is T2, Muscarinic acetylcholine receptor M2 (Homo sapiens, UniProt P08172).
T2 sequence (P08172 whole entry): T1 sequence (whole entry)
As to the kind of experiment: Binding affinity towards Muscarinic acetylcholine receptor M2 stably expressed in CHO-K1 cells using [3H]-QNB as radioligand. Format: cell-based. The procedure, abridged: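 Competition binding on membranes of clonal cells expressing receptor at 1–9 pmol/mg protein. Incubated with 180 pM [3H]QNB in 10 mM potassium phosphate pH 7.4 plus 1% DMSO and 0.4% methylcellulose for 120 min at rt to equilibrium. Non-specific binding defined with 0.5 mM atropine, protein set for 700–1500 cpm specific binding, then filtration separation. QNB Kd from saturation with 5–2500 pM [3H]QNB.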

The target in assay [4] is T1, Muscarinic acetylcholine receptor M2 (Homo sapiens). As to the kind of experiment: Ratio of binding affinity against Muscarinic acetylcholine receptor M4 to that of Muscarinic acetylcholine receptor M2.
Assay [5] has as its target Muscarinic acetylcholine receptors; M1 & M2 (Homo sapiens) (UniProt P11229+P08172). Nature of the assay: Ratio of binding affinity against Muscarinic acetylcholine receptor M1 to that of Muscarinic acetylcholine receptor M2. The class given is protein assay.

Chain of Muscarinic acetylcholine receptors; M1 & M2 (Homo sapiens) (P11229 whole entry, looked up, one chain of several): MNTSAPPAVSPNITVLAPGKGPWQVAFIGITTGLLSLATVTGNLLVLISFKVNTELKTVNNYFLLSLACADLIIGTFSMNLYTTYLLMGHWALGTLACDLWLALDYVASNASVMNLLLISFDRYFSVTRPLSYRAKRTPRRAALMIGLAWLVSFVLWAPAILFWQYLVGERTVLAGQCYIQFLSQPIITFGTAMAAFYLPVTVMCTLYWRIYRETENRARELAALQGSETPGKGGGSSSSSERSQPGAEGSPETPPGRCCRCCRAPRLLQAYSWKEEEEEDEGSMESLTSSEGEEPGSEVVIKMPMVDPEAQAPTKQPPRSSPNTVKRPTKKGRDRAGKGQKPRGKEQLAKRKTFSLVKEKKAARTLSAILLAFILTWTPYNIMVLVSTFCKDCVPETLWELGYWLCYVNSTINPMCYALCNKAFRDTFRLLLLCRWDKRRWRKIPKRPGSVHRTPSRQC

As usually defined, the Ki is the dissociation constant of the complex between target and ligand, obtained from inhibition or displacement. On to `O=C(COc1ccccc1)N1CCC(N2CCC(Oc3ccc(S(=O)(=O)c4ccc5c(c4)OCO5)cc3)CC2)CC1`, for which the Ratio in assay [1] was 5; in assay [2], 13; in assay [4], 3; in assay [5], 8. The affinity in assay [3], expressed as Ki, was 59.5 nM.

As for `CCCS(=O)(=O)N1CCC(N2CCC(Oc3ccc(S(=O)(=O)c4ccc5c(c4)OCO5)cc3)CC2)CC1`, the Ratio in assay [1] was determined as 46; in assay [2], 39; in assay [4], 25; in assay [5] it was 58. Affinity in assay [3] was put at a Ki of 1.6 nM.

Turning to `O=C(c1ccccc1)N1CCC(N2CCC(Oc3ccc(S(=O)(=O)c4ccc5c(c4)OCO5)cc3)CC2)CC1`, the Ratio in assay [1] was found to be 6; in assay [2], 15; in assay [4] it was 6; in assay [5], 18. In addition, in assay [3], the Ki was 1.6 nM.

On to `CCOCC(=O)N1CCC(N2CCC(Oc3ccc(S(=O)(=O)c4ccc5c(c4)OCO5)cc3)CC2)CC1`, for which the Ratio in assay [1] is 5; in assay [2] it was 13; in assay [4] it was 2; in assay [5], 6. Besides, in assay [3], the inhibition constant (Ki) worked out at 17.9 nM.

For the compound `CCOC(=O)N1CCC(N2CCC(Oc3ccc(S(=O)(=O)c4ccc5c(c4)OCO5)cc3)CC2)CC1`, the Ki in assay [3] was found to be 6 nM. Also, the Ratio in assay [5] was 4.

On to `Cc1cccc(C(=O)N2CCC(N3CCC(Oc4ccc(S(=O)(=O)c5ccc6c(c5)OCO6)cc4)CC3)CC2)c1C`, for which the Ratio in assay [1] is 132; in assay [2], 56; in assay [4] it was 31; in assay [5], 155. In addition, affinity in assay [3] was put at a Ki of 0.4 nM.

`O=C(c1cccc2ccccc12)N1CCC(N2CCC(Oc3ccc(S(=O)(=O)c4ccc5c(c4)OCO5)cc3)CC2)CC1`: the Ratio in assay [1] was determined as 216; in assay [2] it was 50; in assay [4] it was 28; in assay [5], 357. Moreover, the Ki in assay [3] stood at 0.5 nM.

For the compound `O=S(=O)(c1ccc(OC2CCN(C3CCN(S(=O)(=O)Cc4ccccc4)CC3)CC2)cc1)c1ccc2c(c1)OCO2`, the Ratio in assay [1] is 12; in assay [2], 1; in assay [4], 4; in assay [5] it was 19. Moreover, in assay [3], the affinity corresponds to a Ki of 15 nM.

The compound `CCCS(=O)(=O)N1CCC(N2CCC(Oc3ccc(S(=O)(=O)c4ccc(OC)cc4)cc3)CC2)CC1` came in with a Ki in assay [3] of 139 nM.

As to `CCS(=O)(=O)N1CCC(N2CCC(Oc3ccc(S(=O)(=O)c4ccc5c(c4)OCO5)cc3)CC2)CC1`, the Ratio in assay [1] was found to be 122; in assay [2] it was 46; in assay [4] it was 12; in assay [5], 49. Moreover, affinity in assay [3] was put at a Ki of 2 nM.

On to `Cc1ccsc1C(=O)N1CCC(N2CCC(Oc3ccc(S(=O)(=O)c4ccc5c(c4)OCO5)cc3)CC2)CC1`, for which the Ratio in assay [1] was found to be 109; in assay [2], 196; in assay [4] it was 23; in assay [5], 234. The compound further showed an inhibition constant (Ki) in assay [3] of 0.2 nM.

In the case of `CCCCS(=O)(=O)N1CCC(N2CCC(Oc3ccc(S(=O)(=O)c4ccc5c(c4)OCO5)cc3)CC2)CC1`, the Ratio in assay [1] stood at 50; in assay [2] it was 35; in assay [4], 4; in assay [5], 35. Further, the Ki in assay [3] was 6.9 nM.

With `O=C(c1ccnc2ccccc12)N1CCC(N2CCC(Oc3ccc(S(=O)(=O)c4ccc5c(c4)OCO5)cc3)CC2)CC1`, the Ratio was found to be 117 in assay [1], 1480 in assay [2], 18 in assay [4] and 140 in assay [5]. The compound further showed a Ki in assay [3] of 1 nM.

As to `O=C(Oc1ccccc1)N1CCC(N2CCC(Oc3ccc(S(=O)(=O)c4ccc5c(c4)OCO5)cc3)CC2)CC1`, the Ratio in assay [1] was found to be 61; in assay [2], 69; in assay [4], 11; in assay [5], 48. This compound gave an inhibition constant Ki in assay [3] of 1.1 nM.

In the case of `CC(C)OC(=O)N1CCC(N2CCC(Oc3ccc(S(=O)(=O)c4ccc5c(c4)OCO5)cc3)CC2)CC1`, the Ratio is 19 in assay [1], 10 in assay [2], 7 in assay [4] and 59 in assay [5]. In assay [3], the Ki was 3.2 nM.

For the compound `O=S(=O)(c1ccc(OC2CCN(C3CCN(S(=O)(=O)c4cccc5ccccc45)CC3)CC2)cc1)c1ccc2c(c1)OCO2`, the Ratio is 8 in assay [1], 4 in assay [2], 1 in assay [4] and 2 in assay [5]. In assay [3], this compound came in with an inhibition constant Ki of 34.7 nM.

Take `CC(C)S(=O)(=O)N1CCC(N2CCC(Oc3ccc(S(=O)(=O)c4ccc5c(c4)OCO5)cc3)CC2)CC1`: the Ratio in assay [1] stood at 2; in assay [2], 16; in assay [4] it was 2; in assay [5], 10. For the same compound, the inhibitory constant (Ki) in assay [3] amounted to 14 nM.

`O=C(c1cccc2ncccc12)N1CCC(N2CCC(Oc3ccc(S(=O)(=O)c4ccc5c(c4)OCO5)cc3)CC2)CC1`: the Ratio is 124 in assay [1], 64 in assay [2], 21 in assay [4] and 233 in assay [5]. In assay [3], this compound yielded an inhibition constant Ki of 0.5 nM.

Take `O=C(c1cccc2cccnc12)N1CCC(N2CCC(Oc3ccc(S(=O)(=O)c4ccc5c(c4)OCO5)cc3)CC2)CC1`: the Ratio in assay [1] was determined as 10; in assay [2] it was 4; in assay [4], 2; in assay [5] it was 9. For the same compound, the affinity in assay [3] corresponds to a Ki of 12 nM.
